Assay results from publication PMC9284555 (Journal of Agricultural and Food Chemistry, 2022).

Tests used:
[1] = assay type: in vivo, human; details: for relative intensity (EGCG = 1): LC-MS intensity in human plasma after ingestion of catechin-rich tea; for AUC0–6h / T1/2 / Tmax: human plasma, oral catechin-rich beverage (135 mg EGCG), mean ± SD, n = 10
Outline: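 Ten healthy fasted men drank 350 mL of a beverage with 615 mg catechins (135 mg EGCG). Plasma was taken at 0.5–6 h, acid/ascorbate/EDTA-stabilised and stored at −80 °C. Samples went through solid-phase extraction with an ethyl gallate internal standard. Analytes were identified and quantified by Orbitrap LC–MS (calibration 1–500 ng/mL). Parameters came from noncompartmental analysis; mean ± SD.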

SULT1A3 = details: inhibition of SULT1A3; cited from earlier work
SULT1A1 = details: inhibition of SULT1A1; cited from earlier work
COMT = details: inhibition of COMT; cited from earlier work

relative intensity (EGCG = 1) [1] | AUC0–6h [1] [nmol·h·L^–1] | T1/2 [1] [h] | Tmax [1] [h] | Compound | IC50 (SULT1A3) [µM] | IC50 (SULT1A1) [µM] | IC50 (COMT) [µM]
0.76 | 715.2 ± 127.1 | 3.9 ± 1.5 | 2.5 ± 0.60 | O=C(O[C@@H]1Cc2c(O)cc(O)cc2O[C@@H]1c1cc(O)c(O)c(O)c1)c1cc(O)c(OS(=O)(=O)O)c(O)c1 [EGCG-4″-sulfate] | – | – | –
– | – | – | – | O=c1c(O)c(-c2ccc(O)c(O)c2)oc2cc(O)cc(O)c12 [quercetin] | 7 | 0.41 to 13 | 0.9 to 8.5
0.39 | 198.9 ± 23.8 | 1.5 ± 0.64 | 1.3 ± 0.26 | O=C(O[C@@H]1Cc2c(O)cc(O)cc2O[C@@H]1c1cc(O)c(O)c(O)c1)c1cc(O)c(O[C@@H]2O[C@H](C(=O)O)[C@@H](O)[C@H](O)[C@H]2O)c(O)c1 [EGCG-4″-glucuronide] | – | – | –

Compound | relative intensity (EGCG = 1) [1] | AUC0–6h [1] [nmol·h·L^–1] | T1/2 [1] [h] | Tmax [1] [h] | IC50 (SULT1A3) [µM] | IC50 (SULT1A1) [µM] | IC50 (COMT) [µM]
(E)GCG-dimethyl-sulfate [(E)GCG-diMe-sulfate] | 0.54 | – | – | – | – | – | –
